Key:
[1] = Selectivity ratio of IC50 for human MCF-10A cells to IC50 for human MDA-MB-231 cells; format: toxicity; settings: MCF-10A cells versus MDA-MB-231 cells, read-out: Ratio IC50
A549 = assay: Cytotoxicity against human A549 cells assessed as reduction in cell viability by SRB assay; format: functional, cell-based
In short: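 Cells seeded in 96-well plates and exposed to compounds for the stated times. Zero-day controls were incubated 30 min. Cells were fixed and stained with 0.4% SRB in 1% acetic acid, and bound dye was dissolved in 10 mM Tris (pH 10.0). A515 was read, and IC50 was calculated by non-linear regression.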

[2] = Toxicity in human MDA-MB-231 cells xenografted BALB/c nu mouse at 5 to 15 mg/kg, ip administered thrice per week for 38 days; format: organism-based; settings: in vivo, 912 h, dose 5-15 mg/kg, time 38 day
In short: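 Female BALB/c-nu mice, 5–6 weeks old, received 1 × 10⁷ luciferase-expressing MDA-MB-231 cells in 50:50 DMEM/Matrigel into the fourth fat pad. At day 10, mice were randomized into groups of six. Dosing was i.p. three times weekly for 38 days, in vehicle EtOH/Cremophor/saline 5:5:90. Body weight was recorded weekly, and toxicity was judged by lethality and weight loss.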

O=C(NCC[Se][Se]CCNC(=O)/C(Cc1ccccc1)=N/O)/C(Cc1ccccc1)=N/O
selectivity ratio [1]: > 100 | IC50 (A549): 0.08 µM | Activity [2]: Non-Toxic

— ChEMBL document CHEMBL4706701, “Synthesis and biological activity of selenopsammaplin A and its analogues as antitumor agents with DOT1L inhibitory activity” (Bioorg Med Chem, 2021)
